This is an account of results in ChEMBL document CHEMBL4007452, “Discovery of an Orally Selective Inhibitor of Signal Transducer and Activator of Transcription 3 Using Advanced Multiple Ligand Simultaneous Docking” (J Med Chem, 2017).

The nature of data set [1]: Cmax in Sprague-Dawley rat plasma at 10 mg/kg, po measured after 24 hrs by UPLC analysis. The data set is classed as ADME, organism-based. Details: dose 10 mg/kg, route oral. The method, boiled down:
(§1)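 Rat plasma sampled from 2 min to 24 h after a single i.v. (1 mg/kg) or p.o. (10 mg/kg) dose. Parameters were derived from the concentration-time profiles. The bioanalytical method was validated to FDA guidelines for selectivity, linearity, LLOQ, accuracy, precision, recovery, matrix effect and stability.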

Data set [2] in a line: Selectivity ratio of IC50 for human MCF-10A cells to IC50 for human MDA-MB-231 cells. The essentials:
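MTT viability assay. MCF-10A was grown in RPMI-1640 and MDA-MB-231 in DMEM, each with 10% FBS. Cells were seeded at 3000 per well and left 24 h at 37 °C. Compound was then added in triplicate with 10% FBS, at 0.1-10 µM for the cancer cells and 3.125-400 µM for MCF-10A. Absorbance was read at 595 nm. The ratio is IC50 for MCF-10A over IC50 for MDA-MB-231.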

Data set [3] is described as follows: AUC (0 to t) in Sprague-Dawley rat plasma at 10 mg/kg, po measured after 24 hrs by UPLC analysis. The data set is classed as ADME, organism-based. Details: time < 24 hr, dose 10 mg/kg, route oral. The method, boiled down: as §1
Data set [4] deals with MDA-MB-231. Kind of data set: Induction of apoptosis in human MDA-MB-231 cells assessed as increase in cleaved caspase level at 2.5 to 5 uM after 12 hrs by immunoblot analysis. The data set is classed as functional, cell-based. The essentials: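 MDA-MB-231 cells at 60–80% confluence were treated 12 h with 10% FBS at 2.5-10 µM or 2.5-5 µM, against a DMSO control. Whole-cell lysates were immunoblotted, with bands quantified as percent of control.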
For orientation: In western blotting, separated proteins are transferred to a membrane and probed.

Data set [5] is described as follows: Terminal half life in Sprague-Dawley rat plasma at 1 mg/kg, iv measured after 24 hrs by UPLC analysis. In kind it is ADME, organism-based. The note with it: read-out: beta t1/2 (converted). The method, boiled down:
(§2)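 Rats dosed i.v. or p.o. Plasma concentrations followed from 2 min to 24 h after dosing. The bioanalytical method was validated to FDA guidelines for selectivity, linearity, LLOQ, accuracy, precision, recovery, matrix effect and stability.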

Data set [6] deals with Mus musculus. The data set can be described thus: Toxicity in BALB/c nude mouse xenografted with human MDA-MB-231 cells assessed as lung damage at 2.5 to 10 mg/kg, po qd administered for 32 days by H&E staining based light microscopy. As to conditions: in vivo, 768 h. In kind it is organism-based. The method, boiled down: (§3)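 6-week-old female athymic SPF BALB/c nude mice received 5 x 10^6 MDA-MB-231 cells s.c. in the flank. Oral treatment began once tumors reached about 100 mm3, with 8 mice per group and a saline vehicle control. […] Treatment lasted 32 days. Heart, liver, spleen, lung and kidney were fixed 48 h in 10% neutral-buffered formaldehyde, paraffin-embedded, cut at 5 µm, H&E-stained and examined by light microscopy.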

For data set [7], the target named is T1, Signal transducer and activator of transcription 3 (Homo sapiens, UniProt P40763). As to conditions: 2.5 to 5 uM.
For data set [8], the system named is U2OS. Kind of data set: Antiproliferative activity against human U2OS cells after 24 hrs by MTT assay. The data set is classed as functional, cell-based. The essentials: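 Cells were seeded at 3000 per well and incubated 24 h at 37 °C. Compounds were added in triplicate with 10% FBS: 0.1-10 or 0.1-20 µM for cancer lines, 3.125-400 µM for MCF-10A. Viability was read by MTT absorbance at 595 nm, with IC50 fitted from the curves. DMSO stocks were 20 mM.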
On the technique in general: Formazan colour is commonly taken as a measure of viable cells.

In data set [9] the test system is Mus musculus. The data set can be described thus: In vivo inhibition of STAT3 in po dosed BALB/c nude mouse xenografted with human MDA-MB-231 assessed as reduction in p-STAT3(Y705) level administered as qd for 32 days by Western blot analysis. In kind it is functional, organism-based. The method, boiled down:
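Whole-cell lysates from MDA-MB-231 xenograft tumors of mice dosed orally at 2.5, 5 or 10 mg/kg were immunoblotted for P-STAT3(Y705), T-STAT3 and GAPDH.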
In general terms: Xenograft models place foreign cells or tissue in a host animal.

A short description of data set [10]: Tmax in Sprague-Dawley rat plasma at 10 mg/kg, po measured after 24 hrs by UPLC analysis. The data set is classed as ADME, organism-based. The essentials:
as §2

Data set [11] concerns MDA-MB-231. The data set can be described thus: Anticancer activity against human MDA-MB-231 cells xenografted in BALB/c nude mouse assessed as reduction in tumor volume at 5 mg/kg, po qd administered for 32 days. In kind it is functional. Also on record: scale not given: the % may be the effect or the level left. As to conditions: in the assay text read “tumor weight” for “tumor volume”.

Data set [12] in a line: MRT (0 to t) in Sprague-Dawley rat plasma at 1 mg/kg, iv measured after 24 hrs by UPLC analysis. The data set is classed as ADME, organism-based. The method, boiled down: as §1
The test system of data set [13] is Mus musculus. The data set can be described thus: Toxicity in BALB/c nude mouse xenografted with […] S180 cells assessed as body weight loss at 5 mg/kg, po after 21 days relative to vehicle control. In kind it is organism-based. The note with it: in vivo, 504 h.
Data set [14] addresses T1, Signal transducer and activator of transcription 3. Kind of data set: Displacement of 5-FAM-SpYLPQTV from STAT3 (unknown origin) at pY705 site after 30 mins by fluorescence polarization assay.
Data set [15] relates to Rattus norvegicus. Kind of data set: AUMC (0 to infinity) in Sprague-Dawley rat plasma at 1 mg/kg, iv measured after 24 hrs by UPLC analysis. In kind it is ADME, organism-based. The note with it: in vivo. The essentials:
as §1

Data set [16] deals with T2, Signal transducer and activator of transcription 1-alpha/beta (Homo sapiens) (UniProt P42224).
T2 sequence (whole entry): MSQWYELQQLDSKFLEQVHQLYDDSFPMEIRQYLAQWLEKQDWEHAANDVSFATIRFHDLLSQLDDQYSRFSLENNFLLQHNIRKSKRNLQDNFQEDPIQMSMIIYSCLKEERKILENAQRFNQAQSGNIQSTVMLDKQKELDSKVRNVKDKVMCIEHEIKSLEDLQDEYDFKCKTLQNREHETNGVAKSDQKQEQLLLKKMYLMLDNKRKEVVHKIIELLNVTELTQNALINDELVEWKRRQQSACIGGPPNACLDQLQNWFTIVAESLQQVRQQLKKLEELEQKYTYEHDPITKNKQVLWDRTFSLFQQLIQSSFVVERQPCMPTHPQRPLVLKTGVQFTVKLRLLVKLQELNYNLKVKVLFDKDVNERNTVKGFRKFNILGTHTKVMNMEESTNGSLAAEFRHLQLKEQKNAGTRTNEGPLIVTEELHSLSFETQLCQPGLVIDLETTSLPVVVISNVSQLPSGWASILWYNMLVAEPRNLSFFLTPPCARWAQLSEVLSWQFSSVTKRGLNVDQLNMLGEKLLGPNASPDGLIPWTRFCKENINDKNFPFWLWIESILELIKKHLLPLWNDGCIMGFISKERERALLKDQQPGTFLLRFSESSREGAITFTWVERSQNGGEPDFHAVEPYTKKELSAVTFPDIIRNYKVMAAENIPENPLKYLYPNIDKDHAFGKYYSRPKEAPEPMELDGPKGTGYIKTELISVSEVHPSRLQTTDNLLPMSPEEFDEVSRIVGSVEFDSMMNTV
Kind of data set: Inhibition of STAT1 in human MDA-MB-231 cells assessed as reduction in STAT1 phosphorylation at Y701 site at 2.5 to 10 uM after 12 hrs by immunoblot analysis. In kind it is cell-based.

Data set [17] is described as follows: Terminal half life in Sprague-Dawley rat plasma at 10 mg/kg, po measured after 24 hrs by UPLC analysis. In kind it is ADME, organism-based. The note with it: read-out: beta t1/2 (converted). The method, boiled down: as §2
In data set [18] the test system is Mus musculus. Kind of data set: Toxicity in BALB/c nude mouse xenografted with human MDA-MB-231 cells assessed as kidney damage at 2.5 to 10 mg/kg, po qd administered for 32 days by H&E staining based light microscopy. In kind it is organism-based. The note with it: in vivo, 768 h. The method, boiled down: as §3

Activity calls are given as the source filed them. No cut-off for these calls is given here.

T1 sequence (P40763 whole entry): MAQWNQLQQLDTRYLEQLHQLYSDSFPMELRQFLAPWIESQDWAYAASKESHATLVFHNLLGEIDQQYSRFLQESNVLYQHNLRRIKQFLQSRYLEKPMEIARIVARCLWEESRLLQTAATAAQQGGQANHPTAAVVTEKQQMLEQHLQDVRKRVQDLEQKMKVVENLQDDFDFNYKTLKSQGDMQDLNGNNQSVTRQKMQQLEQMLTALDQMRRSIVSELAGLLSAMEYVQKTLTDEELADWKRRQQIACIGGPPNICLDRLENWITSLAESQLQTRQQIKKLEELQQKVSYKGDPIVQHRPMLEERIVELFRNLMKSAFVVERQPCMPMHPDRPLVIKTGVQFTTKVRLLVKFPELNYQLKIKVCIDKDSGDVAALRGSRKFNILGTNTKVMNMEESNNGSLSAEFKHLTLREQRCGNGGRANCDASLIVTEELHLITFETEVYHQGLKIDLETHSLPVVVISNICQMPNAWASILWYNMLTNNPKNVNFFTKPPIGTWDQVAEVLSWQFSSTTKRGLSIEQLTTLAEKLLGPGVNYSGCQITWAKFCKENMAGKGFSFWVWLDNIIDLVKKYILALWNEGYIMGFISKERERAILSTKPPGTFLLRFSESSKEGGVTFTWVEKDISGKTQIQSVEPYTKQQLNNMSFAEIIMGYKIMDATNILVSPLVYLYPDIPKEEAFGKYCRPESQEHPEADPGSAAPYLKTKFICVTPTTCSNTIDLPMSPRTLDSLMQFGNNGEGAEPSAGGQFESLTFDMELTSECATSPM

`NS(=O)(=O)c1cccc2c1C(=O)C=C(Nc1ccccc1N1CCNCC1)C2=O` gave a Cmax in [1] of 540 ng/mL. In [2], the “Ratio IC50” value stood at 184. Also, the AUC(0-t) at 24 h in data set [3] turned out to be 850 ng·h/mL. In data set [4], the outcome was Active. For the same compound, the half-life in data set [5] is 42.6 min; in [17], 119 min. Further, the Activity entry in data set [6] was “Non-Toxic”; in [11], 60%; in data set [13] it was 1.68%; in data set [18], “Non-Toxic”. Further, the inhibition entry in data set [7] was “Active”. This compound also showed a half-maximal inhibitory concentration (IC50) in [8] of 1500 nM. Further, in data set [9], the inhibition result was “Dose-dependent effect”. Further, the Tmax in [10] worked out at 30 min. Moreover, the mean residence time (MRT last) at 24 h in [12] was 33 min. Besides, the affinity in [14] corresponds to a Ki of 440 nM. In data set [15], this compound came in with an AUMC of 149 hr2.ng/ml. Further, in data set [16], the inhibition result was “inactive”.

As usually defined, the Cmax is the highest concentration seen after dosing. A word on the AUC(0-t): it is the area under the concentration-time curve up to a stated or last time point. By IC50 is commonly meant the midpoint of a concentration-inhibition curve. One may read the Tmax as the time at which the peak concentration occurs. As a reminder, the MRT last is a mean duration of stay, worked out from the concentration-time curve. By Ki is commonly meant the dissociation constant of the complex between target and ligand, obtained from inhibition or displacement.
